Assay results: ChEMBL document CHEMBL4393735, “Molecular modelling, synthesis, and biological evaluations of a 3,5-disubstituted isoxazole fatty acid analogue as a PPARα-selective agonist” (Bioorg Med Chem, 2019)
Active and inactive are the calls of the source.

Assays:
SGBS [1] = assay: Upregulation of ADIPOQ gene expression in human preadipocyte derived from Simpson-Golabi-Behmel syndrome (SGBS) patient at 25 uM measured for 12 days by qRT-PCR analysis; format: functional, cell-based
Procedure, shortened: (§1)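 SGBS cells were differentiated with serum-free induction medium containing 25 μM test agent, 2 μM rosiglitazone or 0.1% DMSO from day 0. IBMX and dexamethasone were removed on day 4 and medium was renewed on day 8. RNA was taken on days 0, 4, 8 and 12 for qPCR, normalized to TBP and to day 0. At least three biological replicates in duplicate, two-way ANOVA with Bonferroni.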

COS-1 = assay: Cytotoxicity against African green monkey COS1 cells assessed as reduction in cell viability at 10^-3 M by LDH release assay relative to control; format: cell-based; details: chlorocebus aethiops, cos-1, 1000 µM
Procedure, shortened: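 COS-1 cells were treated across the same concentration series as the GAL4 dose-response runs. Cytotoxicity was measured as LDH released into medium (absorbance 492/750 nm) and by XTT viability assay (absorbance 450/690 nm). Results expressed relative to control.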

[2] = target: T1, Peroxisome proliferator-activated receptor alpha (Homo sapiens) (UniProt Q07869); assay: Agonist activity at PPARalpha in human Huh7 cells assessed as activation of CPT1A mRNA expression at 50 uM measured after 18 hrs by qRT-PCR analysis; format: cell-based
T1 sequence (whole entry): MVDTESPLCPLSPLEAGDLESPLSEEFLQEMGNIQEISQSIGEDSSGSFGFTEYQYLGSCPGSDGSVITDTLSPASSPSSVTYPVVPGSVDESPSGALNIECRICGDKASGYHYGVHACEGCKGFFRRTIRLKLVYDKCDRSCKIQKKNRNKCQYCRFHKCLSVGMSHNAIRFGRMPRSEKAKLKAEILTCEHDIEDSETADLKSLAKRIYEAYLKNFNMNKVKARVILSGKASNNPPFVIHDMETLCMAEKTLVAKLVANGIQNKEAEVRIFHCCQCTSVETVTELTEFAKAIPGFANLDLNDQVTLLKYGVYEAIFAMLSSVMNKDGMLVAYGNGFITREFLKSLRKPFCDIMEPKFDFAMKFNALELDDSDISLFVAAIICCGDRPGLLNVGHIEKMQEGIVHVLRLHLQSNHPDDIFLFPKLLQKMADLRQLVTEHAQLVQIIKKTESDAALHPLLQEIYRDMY
Procedure, shortened: (§2)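 Treatment for 18 h at 50 μM (or 1 μM for the 1 μM agents), DMSO vehicle. Harvested for qPCR. mRNA normalized to TBP by the comparative threshold method, expressed relative to DMSO control. Two biological replicates run in duplicate, mean ± SEM. Primary hepatocytes came from male C57BL/6N mice aged 7–8 weeks, isolated by portal-vein perfusion and digestion, seeded on collagen I and used on day 2. HuH-7 cells were kept in DMEM with 10% FBS and ITS.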

SGBS [3] = assay: Upregulation of CD36 gene expression in human preadipocyte derived from Simpson-Golabi-Behmel syndrome (SGBS) patient at 25 uM measured for 12 days by qRT-PCR analysis; format: functional, cell-based; procedure, shortened: as §1
[4] = target: T1, Peroxisome proliferator-activated receptor alpha (Homo sapiens); assay: Agonist activity at PPARalpha in human Huh7 cells assessed as SCD1 mRNA expression at 50 uM measured after 18 hrs by qRT-PCR analysis; format: cell-based; procedure, shortened: as §2
[5] = target: T2, Peroxisome proliferator-activated receptor alpha (Mus musculus) (UniProt P23204); assay: Agonist activity at PPARalpha in C57BL/6N mouse primary hepatocytes assessed as activation of Cpt1a mRNA expression at 50 uM measured after 18 hrs by qRT-PCR analysis; format: cell-based; procedure, shortened: as §2
T2 sequence (whole entry): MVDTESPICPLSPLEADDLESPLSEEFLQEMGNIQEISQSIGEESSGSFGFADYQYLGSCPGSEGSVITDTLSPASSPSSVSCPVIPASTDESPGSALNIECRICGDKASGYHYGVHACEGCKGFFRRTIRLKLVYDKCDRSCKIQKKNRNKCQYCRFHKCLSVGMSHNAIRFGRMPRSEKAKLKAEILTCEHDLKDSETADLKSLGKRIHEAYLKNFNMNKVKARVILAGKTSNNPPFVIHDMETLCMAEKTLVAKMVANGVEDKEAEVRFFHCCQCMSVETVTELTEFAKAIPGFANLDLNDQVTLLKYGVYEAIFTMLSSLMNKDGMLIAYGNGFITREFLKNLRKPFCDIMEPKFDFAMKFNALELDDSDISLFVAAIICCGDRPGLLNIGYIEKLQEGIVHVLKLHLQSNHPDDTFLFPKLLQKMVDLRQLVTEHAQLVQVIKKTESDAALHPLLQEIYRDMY

SGBS [6] = assay: Upregulation of CEBPA gene expression in human preadipocyte derived from Simpson-Golabi-Behmel syndrome (SGBS) patient at 25 uM measured for 12 days by qRT-PCR analysis; format: functional, cell-based; procedure, shortened: as §1
[7] = target: T3, Oxysterols receptor LXR-beta (Homo sapiens) (UniProt P55055); assay: Agonist activity at full length human GAL4-DBD fused LXRbeta LBD (155 to 461 residues) expressed in COS1 cells at 25 to 50 uM measured after 18 hrs by dual luciferase reporter gene assay; format: cell-based
T3 sequence (whole entry): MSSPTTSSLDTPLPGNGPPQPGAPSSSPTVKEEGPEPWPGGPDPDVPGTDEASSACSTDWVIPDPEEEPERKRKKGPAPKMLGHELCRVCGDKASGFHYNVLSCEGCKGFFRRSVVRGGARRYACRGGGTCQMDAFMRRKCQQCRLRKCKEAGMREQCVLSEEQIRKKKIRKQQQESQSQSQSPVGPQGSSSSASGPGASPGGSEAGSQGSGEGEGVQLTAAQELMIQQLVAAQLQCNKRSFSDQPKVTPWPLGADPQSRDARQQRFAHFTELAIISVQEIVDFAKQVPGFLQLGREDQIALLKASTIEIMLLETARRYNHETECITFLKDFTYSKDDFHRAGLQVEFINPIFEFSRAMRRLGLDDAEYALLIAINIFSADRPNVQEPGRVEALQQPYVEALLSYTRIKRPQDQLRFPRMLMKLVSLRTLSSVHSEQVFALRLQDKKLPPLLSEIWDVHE
Procedure, shortened: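 COS-1 cells were transfected using Lipofectamine 2000 with GAL4-DBD–human NR-LBD plasmid, a 5×UAS-SV40 firefly luciferase reporter and pRL-CMV. After 6 h, cells were treated with 0, 25 or 50 μM in 0.1% DMSO (final) for 18 h. Firefly signal was normalized to Renilla, then to DMSO control and GAL4-only. Three biological replicates in quadruplicate, mean ± SEM, two-way ANOVA with Bonferroni.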

Compound: CCCCCCCc1cc(CCCCCC(=O)O)no1
- Activity (SGBS [1]): Active
- Activity (COS-1): 60%
- Activity [2]: Active
- Activity (SGBS [3]): Active
- Activity [4]: inactive
- Activity [5]: Active
- Activity (SGBS [6]): Active
- Activity [7]: inactive
